Source: PubChem (several laboratories)
In the library only some 2.1% were active in any assay of this set; here they are far more common.
Runt-SMMHC FRET – inhibitors of RUNX1 Runt–CBFb-SMMHC binding, primary screen, biochemical, FRET, Cerulean-Runt, Venus-CBFb-SMMHC, uHTS. Runt-related transcription factor 1 (Homo sapiens) + Core-binding factor subunit beta …. Cerulean-Runt/Venus-CBFb-SMMHC FRET ratio 530/480, 1 h. inhibition, % at 20 µM. 0.74% of 220,000 active. AID 1434, 2008;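 active = mean inhibition across duplicate retests at 20 µM reaching about 50%, limit read from the data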;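 note: 0% = DMSO wells and 100% = wells with excess untagged CBFb-SMMHC; inhibitors lower the FRET ratio by blocking Runt binding to CBFb-SMMHC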
Runt-CBFb FRET – inhibitors of RUNX1 Runt–CBFb binding, primary screen, biochemical, FRET, Cerulean-Runt, Venus-CBFb, uHTS; Runt-related transcription factor 1 (Homo sapiens) + Core-binding factor subunit beta …; Cerulean-Runt/Venus-CBFb FRET ratio 530/480, 1 h; inhibition, % at 20 µM; 0.46% of 220,000 active; AID 1496, 2009;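 active = inhibition over about 50% at 20 µM in the single-dose screen, limit read from the data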;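 note: 0% = DMSO wells and 100% = excess unlabeled CBFb competitor control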
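System: Cerulean-labeled Runt domain protein | Quantity: 100 nM of each labeled protein | Schedule: 1 h compound exposure, room temperature | Detection: Fluorescence energy transfer, 422 nm excitation, 530/480 nm emission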
KLK7 zymogen act – proKLK7 zymogen activators, primary screen, biochemical, fluorescence intensity; purified proKLK7, EDANS-DABCYL substrate fluorescence; 100% is mature enzyme control, 0% vehicle; activation, % at 7 µM; 0.9% of 370,000 active; AID 652039, 2013;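 active = activation above the mean of all tested compounds plus 3 SD, computed per campaign excluding outliers beyond control limits, cut at about 13% in these data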
RanGTP-Impb inh – inhibitors of RanGTP-importin-beta interaction, primary screen, biochemical, FRET, CFP-Ran, YFP-importin-beta, homogeneous; cell-free CFP-Ran/YFP-importin-beta FRET ratio; inhibition, % (test concentration not listed); 1.1% of 300,000 active; Ran GTPase (GTP-bound) - importin-beta complex;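 active = more than half of the replicate wells show a fall in the fluorescence ratio signal beyond about 16%, limit read from the data, passing the limit was not always enough; inconclusive = exactly half of the replicate wells pass the set limit; inactive = fewer than half of replicates pass the limit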;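 note: 0% = DMSO wells and 100% = Ran loaded with GDP instead of GTP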
MEX-5 binding – MEX-5 zinc finger RNA-binding disruptors – biochemical, C. elegans, fluorescence polarization, MLPCN library, primary screen; Zinc finger protein mex-5 (Caenorhabditis elegans), Q9XUB2; MEX-5/FITC-TCR2 RNA binding; hits give low values; activity score (negative = inhibition of binding), % at 10 µM; 0.38% of 300,000 active;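 active = inhibition past about -25% in most replicates, and total fluorescence under double the plate's negative control median, limit read from the data; inconclusive = replicates evenly split on the limit, or fluorescence at least double controls; inactive = too little inhibition in most replicates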;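 note: 0% = DMSO and -100% = 5 µM competing unlabeled TCR2 RNA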
Target sequence (Q9XUB2 whole entry, looked up): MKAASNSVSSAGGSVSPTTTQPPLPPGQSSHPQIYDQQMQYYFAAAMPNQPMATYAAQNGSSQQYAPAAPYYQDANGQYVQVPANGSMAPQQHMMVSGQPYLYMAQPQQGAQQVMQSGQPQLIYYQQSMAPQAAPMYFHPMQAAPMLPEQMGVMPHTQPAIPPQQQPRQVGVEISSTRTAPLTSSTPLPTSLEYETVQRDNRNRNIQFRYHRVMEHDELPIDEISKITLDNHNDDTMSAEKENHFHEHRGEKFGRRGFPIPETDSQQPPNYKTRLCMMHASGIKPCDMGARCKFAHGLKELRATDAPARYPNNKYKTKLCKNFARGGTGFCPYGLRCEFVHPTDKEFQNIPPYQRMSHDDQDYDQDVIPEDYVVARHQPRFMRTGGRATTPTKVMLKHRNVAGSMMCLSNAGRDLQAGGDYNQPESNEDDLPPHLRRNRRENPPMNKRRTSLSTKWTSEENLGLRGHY
RUNX1 CBFb TR – inhibitors of RUNX1 Runt–CBFb binding, biochemical, TR-FRET. shares compounds with Runt-CBFb FRET. TR-FRET RUNX1 Runt domain-CBFb binding. inhibition, % at 20 µM. 20% of 480 active. AID 1502, 2009; in the data active = inhibition above about 40%
YIC FRET counter – YIC intramolecular FRET probe signal interference, dose response, counter-screen for RanGTP-importin-beta inhibitor project, biochemical, fluorescence FRET; shares compounds with RanGTP-Impb inh; Purified YIC probe, intramolecular FRET ratio YFP/CFP; IC50, µM; 40% of 1,000 active; AID 435026, 2010;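 active = fitted half-maximal inhibitory concentration no more than tenfold above the top dose tested; inconclusive = flat fit with 30 to 70% activity, or poor fit; inactive = half-maximal concentration beyond tenfold above the top dose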
KLK7 act conf – proKLK7 zymogen activators, confirmation, biochemical, fluorescence intensity, triplicate. shares compounds with KLK7 zymogen act. activation, % at 7 µM. 68% of 3,200 active. purified proKLK7, EDANS-DABCYL substrate fluorescence; scaled: vehicle 0, mature enzyme 100. AID 686949, 2013;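 active = activation, as change over the incubation, above the mean of all tested compounds plus 3 SD, cut at about 13% in these data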
EDANS interfere – EDANS-DABCYL substrate optical interference, artefact control for kallikrein-7 zymogen activator project, biochemical, fluorescence intensity, high throughput. shares compounds with KLK7 zymogen act. no enzyme, 4 h; solvent 0%, active enzyme control 100%. activation, % at 7 µM. 80% of 3,200 active. AID 686952, 2013;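 active = activation above the all-compound mean plus 3 SD, ignoring values outside control-based bounds, cut at about 4.8% in these data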;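 note: value is the 4 h activation minus the activation read at time zero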
* = called active by the depositor.

`CCCc1cc(=O)oc2c(CN3CCCC3)c(O)ccc12` gave Runt-SMMHC FRET 122*, Runt-CBFb FRET 54*, KLK7 zymogen act 60*, RanGTP-Impb inh 9, MEX-5 binding -1, RUNX1 CBFb TR -13, KLK7 act conf 72* and EDANS interfere 69*.
Screening CN(C)c1ccc(C(=O)N/N=C/c2ccccn2)cc1 returned KLK7 zymogen act 0, RanGTP-Impb inh 0 and MEX-5 binding -2.
For CCOC(=O)c1[nH]c2ccc(Br)cc2c1NC(=O)CCN1CCC(C)CC1 the results were Runt-SMMHC FRET -2, Runt-CBFb FRET -1, KLK7 zymogen act 0, RanGTP-Impb inh 6 and MEX-5 binding 4.
`COc1ccc(Nc2nc3ccccc3nc2-n2nc(C)cc2C)cc1` gave Runt-SMMHC FRET -26, Runt-CBFb FRET -14, KLK7 zymogen act 0, RanGTP-Impb inh 1 and MEX-5 binding -1.
Screening COCCOC(=O)c1c(N)n(CCCN2CCOCC2)c2nc3ccccc3nc12 returned Runt-SMMHC FRET 97*, Runt-CBFb FRET 51*, KLK7 zymogen act 46*, RanGTP-Impb inh 11, MEX-5 binding -3, RUNX1 CBFb TR -4, KLK7 act conf 75* and EDANS interfere 79*.
CC(=O)C1=C(O)C(CSCc2ccccc2)N(C)C1=O (centres undefined) was read as KLK7 zymogen act 0.
`COP(=O)(O)C[C@@H]1CCc2cc(C)cc([C@H](CC(C)C)NC(=O)OCc3ccccc3)c2O1` gave KLK7 zymogen act 2.
For CC(C)OCCCn1c(=N)c(C(N)=S)cc2c(=O)n3ccccc3nc21 the results were Runt-SMMHC FRET 65*, Runt-CBFb FRET 65*, KLK7 zymogen act 22*, RanGTP-Impb inh 13, MEX-5 binding -18, RUNX1 CBFb TR 20, KLK7 act conf 4 and EDANS interfere 4.3*.
CC(NCc1cccs1)C(=O)NC1CCCCC1 (centres undefined) was read as Runt-SMMHC FRET 0, Runt-CBFb FRET 0, KLK7 zymogen act 0, RanGTP-Impb inh 17*, MEX-5 binding -2 and YIC FRET counter >50.
For O=C(c1ccccc1)c1nn(-c2ccccc2)c(=O)cc1C(F)(F)F the results were Runt-SMMHC FRET -1, Runt-CBFb FRET 1, KLK7 zymogen act 0, RanGTP-Impb inh -3 and MEX-5 binding 2.
For C=CCn1c(-c2cccs2)nc2nc3ccccc3nc21 the results were Runt-SMMHC FRET 126*, Runt-CBFb FRET 55*, KLK7 zymogen act 22*, RanGTP-Impb inh 12, MEX-5 binding 2, RUNX1 CBFb TR -15, KLK7 act conf 70* and EDANS interfere 82*.
For COC(=O)c1c(NC(=O)c2ccc([N+](=O)[O-])o2)sc2c1CCN(C(C)C)C2 the results were KLK7 zymogen act 0, RanGTP-Impb inh 16*, MEX-5 binding 2 and YIC FRET counter >50.
Screening O=C(c1ccc(CS(=O)Cc2ccc(Cl)cc2)o1)N1CCN(C2CCCCC2)CC1 (centres undefined) returned KLK7 zymogen act 1.
`CC(=O)Nc1ccc2ccccc2c1` gave Runt-SMMHC FRET 3, Runt-CBFb FRET 2, RanGTP-Impb inh 2 and MEX-5 binding -3.
Screening COc1ccc(Oc2nc3c(C)cccn3c(=O)c2/C=C(\C#N)C(N)=O)cc1 returned Runt-SMMHC FRET 82*, Runt-CBFb FRET 34, KLK7 zymogen act 10, RanGTP-Impb inh 22*, MEX-5 binding 0 and YIC FRET counter 6*.
Screening O=C(NCCc1ccccc1F)C1CC(=O)N(c2cccc(C(F)(F)F)c2)C1 (centres undefined) returned KLK7 zymogen act 1.
Screening COc1ccc(N(C)C(=S)Nc2ccc3nc(C)c(C)nc3c2)cc1 returned Runt-SMMHC FRET -139, Runt-CBFb FRET 6, KLK7 zymogen act 14*, RanGTP-Impb inh -2, MEX-5 binding -1, KLK7 act conf 12 and EDANS interfere 15*.
`CCN(CC)Cc1c(O)c(Cl)cc2c(C)c(C)c(=O)oc12` gave Runt-SMMHC FRET 91*, Runt-CBFb FRET 83*, KLK7 zymogen act 58*, RanGTP-Impb inh 20*, MEX-5 binding 0, RUNX1 CBFb TR -202, YIC FRET counter 30*, KLK7 act conf 66* and EDANS interfere 83*.
Screening CC(=O)N=c1c(C#N)cc2c(=O)n3ccccc3nc2n1CCCOC(C)C returned Runt-SMMHC FRET 82*, Runt-CBFb FRET 76*, KLK7 zymogen act 35*, RanGTP-Impb inh 102*, MEX-5 binding 6, RUNX1 CBFb TR 38, KLK7 act conf -6 and EDANS interfere -2.
Screening CCOC1=C2CN(S(=O)(=O)c3ccc(C)cc3)[C@@H](c3cccs3)C[C@H]2[C@H]2C(=O)N(c3ccccc3)C(=O)[C@H]2C1 returned KLK7 zymogen act 0.
`Cc1ccc2nc3c(cc(C(=O)NCCCn4ccnc4)n3C)c(=O)n2c1` gave Runt-SMMHC FRET 77*, Runt-CBFb FRET 54*, KLK7 zymogen act 67*, RanGTP-Impb inh -3, MEX-5 binding -3, RUNX1 CBFb TR -23, KLK7 act conf 62* and EDANS interfere 79*.
